How the values were obtained:
Format in all cases: functional, organism-based
[1] = species: Rattus norvegicus; assay: Inhibitory concentration against lipid peroxidation in rat
How it was run: (§1)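 TBARS assay in rat brain homogenate (5 mg protein/mL). Compound was preincubated with homogenate 20 min at 37 °C with shaking, then peroxidation was started with 0.02 mM FeCl2 and 0.25 mM ascorbic acid for 30 min at 37 °C. The reaction was stopped with perchloric acid and centrifuged. Supernatant was reacted with 0.5% TBA at 80 °C for 1 h and A532 read against a 1,1,3,3-tetraethoxypropane standard.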

[2] = species: Bos taurus; assay: Inhibitory concentration against bovine serum albumin glycation was determined
[3] = species: Bos taurus; assay: Inhibitory concentration against bovine serum albumin glycation; Not active from 3.80 nM to 1.00 mM
[4] = species: Rattus norvegicus; assay: Inhibitory concentration for lipid peroxidation in rat; how it was run: as §1

SMILES	IC50 [1] [µM]	IC50 [2] [µM]	IC50 [3]	IC50 [4] [µM]
COC1=C(OC)C(=O)C(c2ccccc2)=C(C)C1=O	39.4	218	–	–
CC1=C(Cl)C(=O)c2ccccc2C1=O	1.41	199	–	–
Cc1c(C)c2c(c(C)c1O)CC[C@@](C)(CCC[C@H](C)CCC[C@H](C)CCCC(C)C)O2 [ALPHA-TOCOPHEROL]	–	–	Not Active	–
CC1=CC(=O)c2ccccc2C1=O [MENADIONE]	12.2	–	–	–
CC1=C(Br)C(=O)c2ccccc2C1=O	1.1	144	–	–
COC1=C(OC)C(=O)C(C(=O)NCCc2ccccc2)=C(C)C1=O	–	–	–	29.2

— ChEMBL document CHEMBL1144324, “2,3-Dimethoxy-5-methyl-1,4-benzoquinones and 2-methyl-1,4-naphthoquinones: glycation inhibitors with lipid peroxidation activity” (Bioorg Med Chem Lett, 2005)
